Measurements: ChEMBL document CHEMBL4325855 (Eur J Med Chem, 2019)
Active and inactive are the calls of the source. The rule behind the calls is not given here.

target: T1, c-Jun N-terminal kinase, JNK (Homo sapiens, UniProt P45983+P53779+P45984); assay: Inhibition of JNK in human MONO-MAC-6 cells assessed as reduction in LPS-induced IL6 production preincubated for 30 mins followed by LPS-stimulation and measured after 24 hrs by ELISA; type: cell-based; conditions: not given
Outline: (§1)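 MonoMac-6 cells, 2 × 10^5/well in medium with 3% endotoxin-free FBS, were pretreated 30 min with compound or DMSO, then stimulated with 250 ng/ml LPS for 24 h. IL-6 in the supernatant was measured by human IL-6 ELISA. IC50 came from percent inhibition vs log concentration (at least five points); triplicate samples, representative of three experiments.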

| IC50 [µM] | SMILES |
| --- | --- |
| 6.7 | O/N=C1/c2ccccc2-c2nc3ncc(Cl)cc3nc21 |
| 11.1 | O=C(O)c1ccc2nc3c(nc2c1)/C(=N\O)c1ccccc1-3 |
| 2.1 | O/N=C1/c2ccccc2-c2nc3ccncc3nc21 |

target: T1, c-Jun N-terminal kinase, JNK; assay: Inhibition of JNK in human THP1-Blue cells assessed as reduction in LPS-induced NFkappaB/AP1 activation at <40 uM preincubated for 30 mins followed by LPS-stimulation and measured after 24 hrs by quanti-blue staining based alkaline phosphatase reporter gene assay; type: cell-based; conditions: not given
Outline: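 THP-1Blue monocytes carry a secreted alkaline phosphatase reporter under an NF-κB/AP-1-inducible promoter and were grown in RPMI 1640 with 10% FBS plus Zeocin and blasticidin selection. Cells, 2 × 10^5/well, were pretreated 30 min with compound or DMSO, then given 250 ng/ml LPS for 24 h. Supernatant phosphatase was read with QUANTI-Blue at 655 nm against LPS controls; IC50 calculated.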

| SMILES | inhibition |
| --- | --- |
| CC(C)CO/N=C1\c2ccccc2-c2nc3ccccc3nc21 | inactive |
| c1ccc(CO/N=C2\c3ccccc3-c3nc4ccccc4nc32)cc1 | inactive |
| [Na+].[O-]/N=C1/c2ccccc2-c2nc3c(Cl)cc(Cl)cc3nc21 | inactive |

Continued, values first:

| inhibition | SMILES |
| --- | --- |
| inactive | CO/N=C1\c2ccccc2-c2nc3ccccc3nc21 |
| inactive | O=C(O)CO/N=C1\c2ccccc2-c2nc3ccccc3nc21 |

target: T1, c-Jun N-terminal kinase, JNK; assay: Inhibition of JNK in human MONO-MAC-6 cells assessed as reduction in LPS-induced IL6 production at <40 uM preincubated for 30 mins followed by LPS-stimulation and measured after 24 hrs by ELISA; type: cell-based; conditions: not given; outline: as §1

| SMILES | inhibition |
| --- | --- |
| CC(C)CO/N=C1\c2ccccc2-c2nc3ccccc3nc21 | inactive |
| c1ccc(CO/N=C2\c3ccccc3-c3nc4ccccc4nc32)cc1 | inactive |
| [Na+].[O-]/N=C1/c2ccccc2-c2nc3c(Cl)cc(Cl)cc3nc21 | inactive |

Further lines, results first:

| inhibition | SMILES |
| --- | --- |
| inactive | CO/N=C1\c2ccccc2-c2nc3ccccc3nc21 |
| inactive | O=C(O)CO/N=C1\c2ccccc2-c2nc3ccccc3nc21 |

target: T2, Mitogen-activated protein kinase 8 (Homo sapiens, UniProt P45983); assay: Binding affinity to human full-length JNK1 (M1 to Q384 residues) expressed in HEK293 cells at <40 uM after 1 hr by Kinomescan method; type: cell-based; conditions: not given
T2 sequence (P45983 whole entry, the tested form may be a part): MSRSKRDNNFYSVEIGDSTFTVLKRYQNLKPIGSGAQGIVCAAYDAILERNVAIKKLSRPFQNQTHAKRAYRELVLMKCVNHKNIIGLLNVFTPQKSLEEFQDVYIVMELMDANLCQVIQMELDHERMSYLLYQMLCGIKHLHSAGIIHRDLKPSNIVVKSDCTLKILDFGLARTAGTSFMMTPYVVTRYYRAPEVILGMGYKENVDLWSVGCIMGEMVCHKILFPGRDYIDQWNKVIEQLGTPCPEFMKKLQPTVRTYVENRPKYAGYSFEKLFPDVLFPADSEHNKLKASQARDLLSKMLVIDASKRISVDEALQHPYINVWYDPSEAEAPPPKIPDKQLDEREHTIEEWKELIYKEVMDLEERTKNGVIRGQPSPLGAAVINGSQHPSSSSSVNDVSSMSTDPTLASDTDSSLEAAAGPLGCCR
Outline: (§2)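 Competition binding on a phage-display/cell-expressed kinase platform; each compound incubated with kinase 1 h at room temperature. Unbound kinase was captured on an immobilized affinity ligand and quantified by qPCR. […] N.A. means no inhibition below 40 µM.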

| Activity | SMILES |
| --- | --- |
| inactive | CO/N=C1\c2ccccc2-c2nc3ccccc3nc21 |
| inactive | CC(C)CO/N=C1\c2ccccc2-c2nc3ccccc3nc21 |
| inactive | c1ccc(CO/N=C2\c3ccccc3-c3nc4ccccc4nc32)cc1 |
| inactive | [Na+].[O-]/N=C1/c2ccccc2-c2nc3c(Cl)cc(Cl)cc3nc21 |

target: T3, Mitogen-activated protein kinase 9 (Homo sapiens, UniProt P45984); assay: Binding affinity to human full-length JNK2 (M1 to Q382 residues) expressed in HEK293 cells measured after 1 hr by Kinomescan method; type: cell-based; conditions: not given
Outline: (§3)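 Competition binding on a phage-display/cell-expressed kinase platform; each compound incubated with kinase 1 h at room temperature. Unbound kinase was captured on an immobilized affinity ligand and quantified by qPCR. N.A. means no inhibition below 40 µM.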
Target sequence in this assay (P45984 whole entry, the tested form may be a part): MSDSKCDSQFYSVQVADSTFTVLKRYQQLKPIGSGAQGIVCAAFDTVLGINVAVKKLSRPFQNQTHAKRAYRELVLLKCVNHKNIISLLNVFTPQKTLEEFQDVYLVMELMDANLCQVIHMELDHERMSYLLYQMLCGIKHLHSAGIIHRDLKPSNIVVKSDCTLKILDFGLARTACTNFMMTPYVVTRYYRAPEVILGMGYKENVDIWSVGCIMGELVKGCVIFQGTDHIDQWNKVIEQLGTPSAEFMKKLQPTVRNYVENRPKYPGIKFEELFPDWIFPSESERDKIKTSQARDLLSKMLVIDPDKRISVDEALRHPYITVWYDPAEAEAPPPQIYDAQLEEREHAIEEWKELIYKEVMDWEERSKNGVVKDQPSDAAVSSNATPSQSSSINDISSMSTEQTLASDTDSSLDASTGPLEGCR

| SMILES | Kd [µM] |
| --- | --- |
| O/N=C1/c2ccccc2-c2nc3ncc(Cl)cc3nc21 | 6.4 |
| O/N=C1/c2ccccc2-c2nc3ccncc3nc21 | 1.4 |

Further lines, results first:

| Kd [µM] | SMILES |
| --- | --- |
| 16.5 | O=C(O)CO/N=C1\c2ccccc2-c2nc3ccccc3nc21 |
| 6 | O=C(O)c1ccc2nc3c(nc2c1)/C(=N\O)c1ccccc1-3 |

target: T1, c-Jun N-terminal kinase, JNK; assay: Inhibition of JNK in human THP1-Blue cells assessed as reduction in LPS-induced NFkappaB/AP1 activation preincubated for 30 mins followed by LPS-stimulation and measured after 24 hrs by quanti-blue staining based alkaline phosphatase reporter gene assay; type: cell-based; conditions: not given

| IC50 [µM] | SMILES |
| --- | --- |
| 3.3 | O/N=C1/c2ccccc2-c2nc3ncc(Cl)cc3nc21 |
| 24.6 | O=C(O)c1ccc2nc3c(nc2c1)/C(=N\O)c1ccccc1-3 |
| 5.4 | O/N=C1/c2ccccc2-c2nc3ccncc3nc21 |

target: T2, Mitogen-activated protein kinase 8; assay: Binding affinity to human full-length JNK1 (M1 to Q384 residues) expressed in HEK293 cells measured after 1 hr by Kinomescan method; type: cell-based; conditions: not given; outline: as §3

| SMILES | Kd [µM] |
| --- | --- |
| O/N=C1/c2ccccc2-c2nc3ncc(Cl)cc3nc21 | 5.3 |
| O/N=C1/c2ccccc2-c2nc3ccncc3nc21 | 0.95 |

The remaining lines, values ahead:

| Kd [µM] | SMILES |
| --- | --- |
| 23.5 | O=C(O)CO/N=C1\c2ccccc2-c2nc3ccccc3nc21 |
| 2.1 | O=C(O)c1ccc2nc3c(nc2c1)/C(=N\O)c1ccccc1-3 |

target: T4, Mitogen-activated protein kinase 10 (Homo sapiens, UniProt P53779); assay: Binding affinity to human partial length JNK3 (V28 to Q422 residues) expressed in HEK293 cells at <40 uM after 1 hr by Kinomescan method; type: cell-based; conditions: not given; outline: as §2
T4 sequence (P53779 whole entry, the tested form may be a part): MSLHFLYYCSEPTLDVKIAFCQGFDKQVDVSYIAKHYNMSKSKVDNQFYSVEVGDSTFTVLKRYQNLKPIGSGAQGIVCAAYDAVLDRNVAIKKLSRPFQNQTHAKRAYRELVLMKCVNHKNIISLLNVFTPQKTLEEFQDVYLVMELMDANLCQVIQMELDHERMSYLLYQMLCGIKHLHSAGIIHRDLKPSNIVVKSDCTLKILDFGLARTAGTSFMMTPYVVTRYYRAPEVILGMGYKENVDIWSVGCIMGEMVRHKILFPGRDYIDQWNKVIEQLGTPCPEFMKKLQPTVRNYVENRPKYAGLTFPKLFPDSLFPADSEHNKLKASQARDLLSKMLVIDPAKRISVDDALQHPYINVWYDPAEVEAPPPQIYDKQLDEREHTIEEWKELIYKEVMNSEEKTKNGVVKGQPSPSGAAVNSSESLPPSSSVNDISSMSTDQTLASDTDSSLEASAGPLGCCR

| Activity | SMILES |
| --- | --- |
| inactive | CO/N=C1\c2ccccc2-c2nc3ccccc3nc21 |
| inactive | CC(C)CO/N=C1\c2ccccc2-c2nc3ccccc3nc21 |
| inactive | c1ccc(CO/N=C2\c3ccccc3-c3nc4ccccc4nc32)cc1 |
| inactive | [Na+].[O-]/N=C1/c2ccccc2-c2nc3c(Cl)cc(Cl)cc3nc21 |

target: T4, Mitogen-activated protein kinase 10; assay: Binding affinity to human partial length JNK3 (V28 to Q422 residues) expressed in HEK293 cells measured after 1 hr by Kinomescan method; type: cell-based; conditions: not given; outline: as §3

| SMILES | Kd [µM] |
| --- | --- |
| O/N=C1/c2ccccc2-c2nc3ncc(Cl)cc3nc21 | 2.9 |
| O/N=C1/c2ccccc2-c2nc3ccncc3nc21 | 0.28 |

The next lines start with the values.

| Kd [µM] | SMILES |
| --- | --- |
| 28.5 | O=C(O)CO/N=C1\c2ccccc2-c2nc3ccccc3nc21 |
| 3.9 | O=C(O)c1ccc2nc3c(nc2c1)/C(=N\O)c1ccccc1-3 |

tested on: not listed separately; assay: Cytotoxicity against human THP1-Blue cells assessed as effect on cell viability up to 50 uM after 24 hrs by CellTiter-Glo luminescent cell viability assay; type: cell-based; conditions: not given
Outline: (§4)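 Viability of MonoMac-6 and THP-1Blue cells was tested with compound up to 50 µM for 24 h at 37 °C, 5% CO2. After 30 min equilibration to room temperature, CellTiter-Glo reagent was added and luminescence read. IC50 was derived from percent inhibition vs log concentration, at least five points.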

| SMILES | Activity |
| --- | --- |
| CO/N=C1\c2ccccc2-c2nc3ccccc3nc21 | Non-Toxic |
| CC(C)CO/N=C1\c2ccccc2-c2nc3ccccc3nc21 | Non-Toxic |
| c1ccc(CO/N=C2\c3ccccc3-c3nc4ccccc4nc32)cc1 | Non-Toxic |
| [Na+].[O-]/N=C1/c2ccccc2-c2nc3c(Cl)cc(Cl)cc3nc21 | Non-Toxic |
| O=C(O)CO/N=C1\c2ccccc2-c2nc3ccccc3nc21 | Non-Toxic |
| O/N=C1/c2ccccc2-c2nc3ncc(Cl)cc3nc21 | Non-Toxic |
| O=C(O)c1ccc2nc3c(nc2c1)/C(=N\O)c1ccccc1-3 | Non-Toxic |
| O/N=C1/c2ccccc2-c2nc3ccncc3nc21 | Non-Toxic |

tested on: MONO-MAC-6; assay: Cytotoxicity against human MONO-MAC-6 cells assessed as effect on cell viability up to 50 uM after 24 hrs by CellTiter-Glo luminescent cell viability assay; type: cell-based; conditions: mono-mac-6, 24 h; outline: as §4

| SMILES | Activity |
| --- | --- |
| CO/N=C1\c2ccccc2-c2nc3ccccc3nc21 | Non-Toxic |
| CC(C)CO/N=C1\c2ccccc2-c2nc3ccccc3nc21 | Non-Toxic |
| c1ccc(CO/N=C2\c3ccccc3-c3nc4ccccc4nc32)cc1 | Non-Toxic |
| [Na+].[O-]/N=C1/c2ccccc2-c2nc3c(Cl)cc(Cl)cc3nc21 | Non-Toxic |
| O=C(O)CO/N=C1\c2ccccc2-c2nc3ccccc3nc21 | Non-Toxic |
| O/N=C1/c2ccccc2-c2nc3ncc(Cl)cc3nc21 | Non-Toxic |
| O=C(O)c1ccc2nc3c(nc2c1)/C(=N\O)c1ccccc1-3 | Non-Toxic |
| O/N=C1/c2ccccc2-c2nc3ccncc3nc21 | Non-Toxic |

target: T3, Mitogen-activated protein kinase 9; assay: Binding affinity to human full-length JNK2 (M1 to Q382 residues) expressed in HEK293 cells at <40 uM after 1 hr by Kinomescan method; type: cell-based; conditions: not given; outline: as §2
Target sequence in this assay (P45984 whole entry, looked up, the tested form may be a part): as the sequence (P45984 whole entry, the tested form may be a part) above

| Activity | SMILES |
| --- | --- |
| inactive | CO/N=C1\c2ccccc2-c2nc3ccccc3nc21 |
| inactive | CC(C)CO/N=C1\c2ccccc2-c2nc3ccccc3nc21 |
| inactive | c1ccc(CO/N=C2\c3ccccc3-c3nc4ccccc4nc32)cc1 |
| inactive | [Na+].[O-]/N=C1/c2ccccc2-c2nc3c(Cl)cc(Cl)cc3nc21 |
